Experimental data collected from several papers.
pIC50: −log10 of the molar value.
Cell line: HeLa
Observed: cell growth or viability

| SMILES | test | setting | measurement | result |
| --- | --- | --- | --- | --- |
| CSc1ccc(NC(=S)NN)cc1 |  | 72 h | IC50 | 18 µg/mL |
| COc1c2c(cc3c1OCO3)[C@]13C=C[C@H](OC)C[C@@H]1[N@](C2)C[C@H]3OC(=O)c1ccco1 | WST-1 | 48 h | pIC50 | < 5.00 |
| N.N.[Cl][Pt][Cl] | MTT | 48 h | pIC50 | 4.77 |
| CC[C@@]1(OC(=O)C(C)c2cccc(C(=O)c3ccccc3)c2)C(=O)OCc2c1cc1n(c2=O)Cc2cc3cc4c(cc3nc2-1)OCO4 (stereo partly shown) | MTT |  | pIC50 | 6.57 |
| N#Cc1ccc(NC(=S)NN=Cc2ccc(O)cc2)cc1 |  | 72 h | IC50 | 91 µg/mL |
| O=C(Cc1ccc2ccccc2c1)N[C@H](Cc1ccccc1)C(=O)N[C@@H](Cc1ccccc1)C(=O)N[C@@H](Cc1ccc(OP(=O)(O)O)cc1)C(=O)O | MTT | 48 h | pIC50 | < 3.30 |
| N.N.[Cl][Pt][Cl] |  | 72 h | IC50 | 0.22 µg/mL |
| CC[C@@]1(OC(=O)[C@@H]2CCCN2)C(=O)OCc2c1cc1n(c2=O)Cc2cc3cc4c(cc3nc2-1)OCO4 | MTT |  | pIC50 | 6.70 |
| COc1c2c(cc3c1OCO3)[C@]13C=C[C@H](OC)C[C@@H]1[N@](C2)C[C@H]3OC(=O)c1ccc2ccccc2c1 | WST-1 | 48 h | pIC50 | < 5.00 |
| CC(C)[C@]12O[C@H]1[C@@H]1O[C@]13[C@]1(O[C@H]1C[C@H]1C4=C(CC[C@@]13C)C(=O)OC4)[C@@H]2O | thymidine uptake | 24 h | pIC50 | 7.92 |
| Nc1cc(Cl)c(Cl)cc1N |  | 72 h | pIC50 | 4.30 |
| CC[C@H](C)[C@H](N)C(=O)O[C@]1(CC)C(=O)OCc2c1cc1n(c2=O)Cc2cc3cc4c(cc3nc2-1)OCO4 | MTT |  | pIC50 | 6.91 |
| COc1cc(C(=O)c2cc3c(-c4ccccc4)c(O)ccc3o2)cc(OC)c1OC |  |  | pIC50 | 4.51 |
| CC[C@@]1(OC(=O)[C@@H](N)CCSC)C(=O)OCc2c1cc1n(c2=O)Cc2cc3cc4c(cc3nc2-1)OCO4 | MTT |  | pIC50 | 7.02 |
| CC[C@H](C)[C@@H]([C@@H](CC(=O)N1CCC[C@H]1[C@H](OC)[C@@H](C)C(=O)N[C@H](C)[C@@H](O)c1ccccc1)OC)N(C)C(=O)[C@@H](NC(=O)[C@H](C(C)C)N(C)C(=O)OCc1ccc(NC(=O)[C@H](CCCNC(N)=O)NC(=O)[C@@H](NC(=O)CCCCCN2C(=O)CC(SCCC(=O)N[C@@H](Cc3cn(CCOCCNCCCCCCOc4cc(OCCCc5c(C)n[nH]c5C)cc(C(=O)O)c4)nn3)C(=O)NCCCCCC(=O)NCCCC[C@H](NC(=O)N[C@@H](CCC(=O)O)C(=O)O)C(=O)O)C2=O)C(C)C)cc1)C(C)C (stereo partly shown) | MTT |  | pIC50 | 6.43 |
| CC[C@@]1(OC(=O)CN)C(=O)OCc2c1cc1n(c2=O)Cc2cc3cc4c(cc3nc2-1)OCO4 | MTT |  | pIC50 | 7.38 |
| C[C@]12C=CC(=O)C[C@@H]1CC[C@@H]1[C@@H]2C(=O)C[C@@]2(C)[C@H]1CC[C@]2(C)O | MTT | 24 h | pIC50 | 4.72 |
| CC[C@@]1(OC(=O)C(C)c2ccc(CC(C)C)cc2)C(=O)OCc2c1cc1n(c2=O)Cc2cc3cc4c(cc3nc2-1)OCO4 (stereo partly shown) | MTT |  | pIC50 | < 5.30 |
| N#Cc1ccc(NC(=S)NN=Cc2ccc(F)cc2)cc1 |  | 72 h | IC50 | 68 µg/mL |
